Results published in ChEMBL document CHEMBL1926565, “Synthesis, antiproliferative activities and telomerase inhibition evaluation of novel asymmetrical 1,2-disubstituted amidoanthraquinone derivatives” (Eur J Med Chem, 2012).

Key:
UACC-257 = assay: Anticancer activity against human UACC257 cells; format: functional
OVCAR-3 = assay: Anticancer activity against human OVCAR3 cells; format: functional
Method in brief: (§1)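 NCI 60-human-tumour-cell-line panel. Selected analogues were first run at one dose, then some were carried into multi-dose testing. GI50 (50% growth inhibition), TGI (total growth inhibition) and LC50 (50% cell kill) were read as values interpolated where the dose–response curves cross these levels.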

OVCAR-4 = assay: Anticancer activity against human OVCAR4 cells; format: functional; method in brief: as §1
OVCAR-5 = assay: Anticancer activity against human OVCAR5 cells; format: functional; method in brief: as §1
SK-OV-3 = assay: Anticancer activity against human SKOV3 cells; format: functional; method in brief: as §1
786-0 = assay: Anticancer activity against human 786-0 cells; format: functional; method in brief: as §1
A498 = assay: Anticancer activity against human A498 cells; format: functional; method in brief: as §1
TK-10 = assay: Anticancer activity against human TK10 cells; format: functional
CAKI-1 = assay: Anticancer activity against human Caki1 cells; format: functional; method in brief: as §1
RXF 393 = assay: Anticancer activity against human RXF393 cells; format: functional; method in brief: as §1
PC-3 = assay: Anticancer activity against human PC3 cells; format: functional; method in brief: as §1
MCF7 = assay: Anticancer activity against human MCF7 cells; format: functional; method in brief: as §1
T47D = assay: Anticancer activity against human T47D cells; format: functional
NCI-H460 = assay: Cytotoxicity against human NCI-H460 cells assessed as cellular growth at 10 uM; format: functional
Method in brief: (§2)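 Single-dose screen run by the NCI across its 60-human-tumour-cell-line panel; growth recorded for each cell line.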

HCT-116 = assay: Cytotoxicity against human HCT116 cells assessed as cellular growth at 10 uM; format: functional; method in brief: as §2
HCT-15 = assay: Cytotoxicity against human HCT15 cells assessed as cellular growth at 10 uM; format: functional; method in brief: as §2
HT-29 = assay: Cytotoxicity against human HT-29 cells assessed as cellular growth at 10 uM; format: functional; method in brief: as §2
SF-268 = assay: Cytotoxicity against human SF268 cells assessed as cellular growth at 10 uM; format: functional; method in brief: as §2
U-251 = assay: Cytotoxicity against human U251 cells assessed as cellular growth at 10 uM; format: functional
Malme-3M = assay: Cytotoxicity against human MALME-3M cells assessed as cellular growth at 10 uM; format: functional; method in brief: as §2
MDA-MB-435 = assay: Cytotoxicity against human MDA-MB-435 cells assessed as cellular growth at 10 uM; format: functional; method in brief: as §2
[1] = Growth of human H1299 cells at 100 uM 48 hrs by MTT assay; details: NCI-H1299, 48 h
[2] = read-out: LC50 (the source's name)

Compound: Cc1ccc(C(=O)Nc2c(NC(=O)CCl)ccc3c2C(=O)c2ccccc2C3=O)cc1
- GI50 (UACC-257): 1.61 µM
- TGI (UACC-257): 6.27 µM
- CC50 (UACC-257; [2]): 24.3 µM
- GI50 (OVCAR-3): 1.35 µM
- TGI (OVCAR-3): 3.54 µM
- CC50 (OVCAR-3; [2]): 15.2 µM
- GI50 (OVCAR-4): 5.52 µM
- TGI (OVCAR-4): 12 µM
- CC50 (OVCAR-4; [2]): 25.9 µM
- GI50 (OVCAR-5): 11.3 µM
- TGI (OVCAR-5): 19.2 µM
- CC50 (OVCAR-5; [2]): 32.7 µM
- GI50 (SK-OV-3): 13.2 µM
- TGI (SK-OV-3): 35.9 µM
- CC50 (SK-OV-3; [2]): > 50 µM
- GI50 (786-0): 9.48 µM
- TGI (786-0): 17.2 µM
- CC50 (786-0; [2]): 31.2 µM
- GI50 (A498): 9.87 µM
- TGI (A498): 22.5 µM
- CC50 (A498; [2]): > 50 µM
- GI50 (TK-10): 2.34 µM
- TGI (TK-10): 4.94 µM
- CC50 (TK-10; [2]): 29.2 µM
- GI50 (CAKI-1): 6.87 µM
- TGI (CAKI-1): 15.2 µM
- CC50 (CAKI-1; [2]): 33.7 µM
- GI50 (RXF 393): 7.84 µM
- TGI (RXF 393): 16.5 µM
- CC50 (RXF 393; [2]): 34.6 µM
- GI50 (PC-3): 6.54 µM
- TGI (PC-3): 15.4 µM
- CC50 (PC-3; [2]): 36.5 µM
- GI50 (MCF7): 1.12 µM
- TGI (MCF7): 4.95 µM
- CC50 (MCF7; [2]): > 50 µM
- GI50 (T47D): 1.19 µM
- TGI (T47D): 4.04 µM
- CC50 (T47D; [2]): 46.3 µM
- Activity (NCI-H460): 95.65%
- Activity (HCT-116): -54.27%
- Activity (HCT-15): -50.22%
- Activity (HT-29): 3.37%
- Activity (SF-268): 14.63%
- Activity (U-251): -44.02%
- Activity (Malme-3M): -22.41%
- Activity (MDA-MB-435): 4.82%
- growth, % of control at 100 µM [1]: 0%
